Sampled rows, rich in hits. Any-hit rate of the full collection: about 3%.
MITF TRPM1 HTS: increases MITF-driven TRPM1 promoter luciferase signal; hit rate 0.75% among 300,000; activation, % at 12.5 µM; SK-MEL-5 TRPM1-promoter luciferase, 24 h; % of positive control, neutral wells = 0; AID 588334;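 active = mean activation of at least 80% with every replicate also reaching 80%; inconclusive = mean reaches 80% but some replicate falls short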;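 note: 0% = neutral control wells and 100% = parthenolide positive control wells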
NSD2 inh: NSD2 (human) methyltransferase inhibition; AID 743445; NSD2 peptide methylation, AlphaScreen, 120 min; hit rate 0.54% among 310,000; inhibition, % at 12.5 µM; O96028; in the data active = inhibition above about 50%
CASP6 VEID inh: inhibitors of human caspase-6; P55212; purified caspase-6, Z-VEID-R110 cleavage fluorescence; inhibition, % at 12.5 µM; hit rate 0.53% among 350,000; AID 686996;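 active = mean inhibition across replicates at least about 35%, with every replicate also reaching that limit, limit read from the data; inconclusive = only one of the two criteria met; inactive = neither criterion met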;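 note: 0% = median of neutral control wells and 100% = no fluorescence left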
Target sequence (P55212 24-179 limits assumed): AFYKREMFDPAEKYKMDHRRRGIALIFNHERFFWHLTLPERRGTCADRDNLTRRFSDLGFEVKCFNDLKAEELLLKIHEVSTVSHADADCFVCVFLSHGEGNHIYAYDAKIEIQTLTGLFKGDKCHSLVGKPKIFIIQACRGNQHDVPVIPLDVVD
Target sequence (P55212 194-293 limits assumed): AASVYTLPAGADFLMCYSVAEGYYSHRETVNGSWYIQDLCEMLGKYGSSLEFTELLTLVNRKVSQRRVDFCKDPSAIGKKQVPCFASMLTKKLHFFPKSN
esBAF inh: SWI/SNF esBAF complex inhibition | mouse ES cells, Bmi1-luciferase knock-in reporter, 24 h; 100% = twice the neutral-well signal | hit rate 2% among 350,000 | AID 602393 | reporter increase, % at 12.5 µM; in the data active = activation above about 40%; inconclusive = no clear call, values can overlap the other calls;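 note: 0% = median of the plate's neutral control wells and 100% = double that signal; a rise in the Bmi1 reporter signal indicates esBAF inhibition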
Wnt bcat act: Wnt/beta-catenin pathway activation | Wnt/beta-catenin reporter cell assay, activator, plate reader | activation, % at 9.35 µM | hit rate 1.2% among 300,000; in the data active = activation above about 30%, passing the limit was not always enough; inconclusive = no clear call, values can overlap the other calls;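 note: 0% = neutral control wells and 100% = positive control wells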
Xi reactivation: activators of X-chromosome reactivation in mouse fibroblasts; AID 743238; XiGFP mouse fibroblasts, % GFP-positive cells imaging, 3 d; cells co-treated with 5-aza-dC sensitizer; scaled so ellipticine positive control = 100%; hit rate 0.055% among 360,000; activation, % at 7.58 µM;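 active = mean normalized replicate activation at least 10% and every replicate at or above 10%; inconclusive = only one of the two criteria met; inactive = mean below 10% and not all replicates reach 10%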;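 note: 0% = median of on-plate neutral control wells and 100% = ellipticine 6 µM median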
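System: XiGFP fibroblasts, SV40-immortalized. Medium: DMEM plus 5-aza-dC sensitizer. Doses: single point. Timing: 3 d treatment, 15 min room-temperature fixation. Control set: ellipticine 6 µM.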
Starred values were filed as active, the others as inactive; ? = inconclusive; / = no result given.

SMILES	MITF TRPM1 HTS	NSD2 inh	CASP6 VEID inh	esBAF inh	Wnt bcat act	Xi reactivation
COc1ccccc1OCCCOc1ccc([N+](=O)[O-])cc1Cl	/	0.0	/	55.9*	-2.1	/
CCN(CC)S(=O)(=O)c1cccc(-c2nnc(SCCCC(=O)c3ccccc3)o2)c1	/	-0.3	/	9.0	-1.6	/
CCOC(=O)c1nn(-c2ccc(C)cc2)cc1C(=O)c1ccccc1	/	-1.6	/	78.5*	/	/
CCCN(C)C[C@H]1Oc2ncc(-c3ccccc3F)cc2C(=O)N([C@H](C)CO)C[C@@H]1C	/	/	-5.3	0.6	/	0.2
CO[C@H]1CN(C)C(=O)c2ccc(NC(C)=O)cc2OC[C@H](C)N(C(=O)c2ccccn2)C[C@H]1C	/	/	0.6	-3.9	/	0.1
CC(=O)c1cc(NC(=O)c2ccc(C)cc2)c(=O)oc1/C=C/N(C)C	7.7	-1.9	/	44.3*	/	/
Nc1c(C(=O)Nc2ccc3c(c2)OCCO3)nnn1CCc1ccccc1	12.4	/	0.5	66.5*	12.1	0.4
CCCC(=O)Nc1ccc(C(=O)NN=C(C2CC2)C2CC2)cc1	14.6	-3.2	-0.9	3.6	-1.1	0.1
C[C@@H](NC(=O)C[C@@H]1C=C[C@H](NC(=O)Nc2ccc3c(c2)OCO3)[C@@H](CO)O1)c1ccccc1	/	/	2.7	1.1	/	0.2
COc1ccc(/C(=N/Nc2ncnc3ccccc23)C(=O)O)cc1	-1.2	0.6	1.8	58.8*	21.1	0.1
CC(C)(C)C(=O)NC(=S)Nc1ccc(C(F)(F)F)cc1	18.1	-0.1	-6.7	39.7	43.1*	-0.1
O=C(Cc1ccccc1)N1C[C@H]2[C@@H](c3ccccc31)[C@@H](CO)N2C(=O)C1CC1	/	/	1.2	10.2	/	0.0
O=c1c2c3c(sc2nc2n1CCCCC2)CCCCC3	51.0	/	/	61.6*	/	/
C[C@H]1CN([C@@H](C)CO)C(=O)c2cc(-c3ccc(F)cc3)cnc2O[C@H]1CN(C)C(=O)c1ccccc1F	/	/	-1.4	3.4	/	-0.8
Cc1cc(Cl)ccc1NC(=O)CN1C(=O)NC2(CCCC2)C1=O	-6.2	2.5	-1.0	-4.1	-1.5	-0.1
CC(C)[C@H]1COCc2cn(nn2)CC[C@@H](Cc2ccc(Cl)cc2)C(=O)N1	/	/	/	/	/	-0.1
Cc1csc(NC(=O)c2cc(C)on2)n1	55.1	4.6	-0.1	2.5	39.9*	-0.4
COc1ccc(NC(=O)N(C)C[C@H]2Oc3ccc(NC(=O)CCN4CCOCC4)cc3CC(=O)N([C@H](C)CO)C[C@@H]2C)cc1	/	/	0.9	3.1	/	0.2
COc1ccc(C2OC3=C(Nc4cc(C)c(C)cc4N3)C2=O)cc1 (stereo not drawn)	60.7	0.7	-2.0	56.4*	21.4	0.2
Cc1ccc(-c2csc(C(C#N)=C3CCCC3)n2)cc1	97.8*	-6.4	/	49.2*	22.9	/
Cc1ccc(C)n1-c1ccc(C(=O)Nc2ccccc2)cc1	43.8	-0.9	-1.2	/	102.2*	0.2
CCOC(=O)c1c(C)[nH]c(N=Nc2ccc(C)cc2)c1C	124.2*	9.4	/	62.1*	/	/
O=C(CSc1ccc(-c2cccnc2)nn1)N1CCCCCC1	-11.5	3.5	-0.1	-3.8	-1.8	0.2
C[C@H]1CN([C@@H](C)CO)C(=O)c2cc(NC(=O)CCC(F)(F)F)ccc2O[C@@H]1CN(C)C(=O)Nc1ccc(F)cc1	/	/	0.9	-0.4	/	-1.1
Cc1ccc(C(=O)Nc2ccc(N3CCCCC3)cc2)cc1	106.3*	/	4.0	39.7	?	0.2
SMILES	MITF TRPM1 HTS	NSD2 inh	CASP6 VEID inh	esBAF inh	Wnt bcat act	Xi reactivation
O=C(CSc1ccsc1[N+](=O)[O-])Nc1cccc(F)c1	-4.5	4.8	40.6*	/	-2.9	0.0
O=C(c1ccco1)n1nc(-c2ccco2)nc1SCc1ccccc1	36.7	-0.9	/	44.9*	22.1	/
Cc1nc2ccc(NC(=O)c3sccc3C)cc2s1	44.2	-1.5	/	46.0*	12.4	/
O=C(/C=C/c1ccccc1Cl)N1CCOCC1	/	-1.4	-3.6	37.5	2.3	0.1
Cc1ccc(NC(=S)N2CCC(c3ccccc3)C2)c(Cl)c1 (stereo not drawn)	60.6	-5.6	3.1	/	42.1*	0.0
Cc1ccc(NC(=O)c2ccc(S(=O)(=O)N3CCOCC3)cc2)cc1	30.5	-2.2	1.6	15.0	-0.1	0.0
O=C(Nc1nc2ccccc2n1CCN1CCOCC1)c1ccc(Cl)cc1	/	1.1	2.7	18.1	15.8	0.3
COc1cccc(/C=N/NC(=O)CCCC(=O)Nc2ccc(Br)cc2)c1	3.5	-0.9	/	/	-2.4	0.0
Cc1ccc(C(=O)NC(C#N)=C(Cl)Cl)cc1	/	3.4	4.4	/	77.1*	0.4
NC(=O)[C@H]1[C@@H]2C(=O)O[C@@H](c3ccccc3)[C@@H](c3ccccc3)N2[C@@H](c2ccc(O)cc2)[C@]12C(=O)Nc1ccc(C#CC3(O)CCCCCC3)cc12	/	/	0.4	/	/	/
CCC(=O)N[C@H]1C=C[C@@H](CC(=O)NCC2CC2)O[C@@H]1CO	/	/	5.6	/	/	-0.1
CCCCCn1cnc2c(=S)nc(N)[nH]c21	-7.6	22.6	-0.8	-3.2	-1.2	0.1
N#Cc1c(SCC(=O)Nc2nc3ccc(Br)cc3s2)sc2c(O)cc(=O)[nH]c12	0.7	/	33.3	/	-3.9	0.1
C[C@H](CO)N1C[C@H](C)[C@@H](CN(C)S(C)(=O)=O)Oc2c(NC(=O)CCCN(C)C)cccc2C1=O	/	/	/	/	/	-1.1
CC(C)NC(=O)N1[C@@H]2CN(CC(F)(F)F)C[C@H]1C2c1ccc(Br)cc1 (stereo partly drawn)	/	/	/	/	/	0.3
Cc1nc(NC(=O)c2ccccc2)sc1Cc1ccc2c(c1)OCO2	25.4	-1.6	-0.5	53.0*	/	0.4
CN1[C@@H]2Cn3c(ccc(-c4ccccc4)c3=O)[C@H]1[C@@H](C(=O)N1CCC(Cc3ccccc3)CC1)[C@@H]2CO	/	/	-4.1	-0.7	/	0.1
O=C(c1ccccc1)c1ccc(N2CCCC2)cc1	94.3*	2.6	/	59.7*	19.8	/
O=C(Nc1ccc(-c2cnco2)cc1)c1ccccc1	85.9*	-3.5	0.3	/	21.5	0.0
O=C(Nc1ccc(S(=O)(=O)N2CCCC2)cc1)c1cncc(Br)c1	14.9	1.3	3.2	-5.2	-3.2	0.1
N/C(=N\OC(=O)c1ccoc1)c1ccc(Br)cc1	92.9*	-1.7	-1.3	44.4*	42.0*	0.0
O=C(Cn1cccc1C(=O)c1ccccc1)NCc1ccccc1Cl	41.2	-2.8	0.6	55.7*	12.9	0.0
Cc1cc(C(=O)O)ccc1N/C=C1\CCCC(C)C1=O (stereo not drawn)	-4.8	0.8	/	63.5*	13.0	/
CC(=O)c1cccc(OCC(=O)N(C)CC(=O)NCc2ccco2)c1	-3.0	6.0	49.2*	-3.4	-5.1	0.5
C=C1[C@H](C)CN[C@H]1CCO	-1.6	/	42.5*	-2.0	1.6	0.2
COc1ccc(OCc2cc(C(=O)N(C)Cc3cnccn3)no2)c(Cl)c1	68.1	-1.4	3.2	/	11.5	0.4
Cc1ccc(C(=O)Nc2ccc(N3CCOCC3)cc2)cc1	67.5	/	-6.4	56.3*	/	/
CCOC(=O)c1c(C)[nH]c(N=Nc2ccccc2Cl)c1C	65.2	/	-5.5	64.3*	45.9*	-0.1

Assay outcomes deposited in PubChem by Broad Institute.
